# STEP inh = STEP (human) phosphatase inhibition | P54829 | inhibition, % at 20 µM | 0.25% of 360,000 active | recombinant STEP, OMFP fluorogenic substrate, fluorescence;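 active = inhibition at 20 µM, scaled per plate between control wells, above about 37%, limit read from the data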
#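 Test system: STEP tyrosine phosphatase / Reagent: OMFP at 25 µM / Doses: 20 µM, 1% DMSO / Read-out: percent inhibition scaled to no-enzyme and uninhibited-enzyme controls, plate-pattern corrected / Detection: FITC-channel fluorescence of OMFP product / Medium: Bis-Tris buffer pH 6.0, 2.5 mM DTT, 0.005% Tween 20 / Schedule: 20 min at room temperature, dark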
# DNMT1 block = inhibitors of human DNMT1; P26358; DNMT1 molecular beacon, Hinp1I cleavage, fluorescence; inhibition (reported as % activation of signal), % at 10 µM; 0.83% of 360,000 active; AID 588458; in the data active = inhibition above about 50%
# LMPTP block = blocks human LMPTP phosphatase; recombinant LMPTP-A, OMFP fluorogenic substrate, fluorescence intensity; inhibition, % at 20 µM; 0.22% of 360,000 active;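 active = compounds that cut the enzyme signal by at least half of the control window in the single-dose screen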
# Target sequence (P24666 whole entry, looked up): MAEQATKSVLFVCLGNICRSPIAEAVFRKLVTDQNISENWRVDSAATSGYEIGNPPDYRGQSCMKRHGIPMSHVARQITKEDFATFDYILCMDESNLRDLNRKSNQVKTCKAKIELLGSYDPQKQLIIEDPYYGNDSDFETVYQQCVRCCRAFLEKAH
#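 Test system: LMPTP-A phosphatase enzyme. Amount: LMPTP-A at 0.625 nM final in the reaction. Reagent: OMFP substrate, 400 µM final. Times: 50 min at room temperature. Signal: endpoint fluorescence intensity from OMFP dephosphorylation. Read-out basis: % inhibition. Benchmarks: no-enzyme and uninhibited controls.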
# SUMO1 PPI mod = modulators of human SUMO1-mediated protein-protein interactions | SUMO1 binding to a labelled peptide, TR-FRET, 1 h | inhibition, % at 20 µM | 0.33% of 360,000 active; in the data active = inhibition above about 37%
# Casp6 inh = blocks human caspase-6 cleavage activity; inhibition, % at 12.5 µM; purified caspase-6, Z-VEID-R110 cleavage fluorescence; 0.53% of 350,000 active; P55212;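 active = mean inhibition across replicates at least about 35%, with every replicate also reaching that limit, limit read from the data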
# Target sequence (P55212 24-179 limits assumed): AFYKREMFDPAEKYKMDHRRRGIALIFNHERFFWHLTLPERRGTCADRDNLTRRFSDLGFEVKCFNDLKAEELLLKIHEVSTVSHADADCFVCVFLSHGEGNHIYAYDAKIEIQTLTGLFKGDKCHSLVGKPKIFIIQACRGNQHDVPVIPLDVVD
# Target sequence (P55212 194-293 limits assumed): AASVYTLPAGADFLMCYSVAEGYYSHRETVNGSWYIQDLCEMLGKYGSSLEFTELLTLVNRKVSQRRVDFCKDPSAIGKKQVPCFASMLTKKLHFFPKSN
# Scp-1 inhibitor = Scp-1 (human) phosphatase inhibition | Q9GZU7 | Recombinant Scp1, phosphopeptide, malachite green phosphate absorbance | inhibition, % at 20 µM | 0.88% of 340,000 active;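 active = inhibition above about 50% at 20 µM, limit read from the data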
#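 System: SCP-1 catalytic domain; Reagent: Phospho 17-mer peptide substrate; Doses: one concentration, 20 µM, with 1.0% DMSO; Incubation: 45 min room-temperature reaction, 5 min colour, 30 min stabiliser; Signal: Phosphate-binding colour reagent, absorbance read at 630 nm.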
# Beacon interf DR = counter-screen for DNMT1 inhibitors: spectral interference, dose response; shares compounds with DNMT1 block; molecular beacon fluorescence; IC50, µM; 200 tested, under 10 active; AID 602382
# DNMT1 inh conf = DNMT1 inhibition confirmation, single concentration | DNMT1 molecular beacon HinP1I cleavage, fluorescence | inhibition, % at 10 µM | 8% of 2,300 active | shares compounds with DNMT1 block;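 active = average inhibition of at least 30% in the single-concentration confirmation test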
# Beacon interf = beacon fluorescence artifact counter-screen. shares compounds with DNMT1 block. 1% of 2,300 active. DNMT1 molecular beacon spectral interference counterscreen, fluorescence 485/520. activation (fluorescence interference), % at 10 µM. AID 602387;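 active = activation of at least 30% at 10 µM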;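 note: DNMT1 catalytic domain with a HinP1I cleavage step and a FAM/dabcyl DNA beacon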
# STEP conf = confirmation of human STEP phosphatase inhibitors | shares compounds with STEP inh | recombinant STEP, OMFP fluorogenic substrate, fluorescence | inhibition, % at 20 µM | 32% of 520 active
# A number is an active result; 0 = inactive; - = not tested or not shown. The list is not random: actives were taken first. Their share in the collection is about 1.7%. Unless noted, the rule behind the calls is not given here.
SMILES,STEP inh,DNMT1 block,LMPTP block,SUMO1 PPI mod,Casp6 inh,Scp-1 inhibitor,DNMT1 inh conf,Beacon interf,STEP conf,others
COc1ccc(/C=C/C(=O)NC(=S)Nc2ccc(S(=O)(=O)N=C(N)N)cc2)cc1OC,0,61,0,0,0,0,0,0,-,
CCOc1ccc(OCC)c(NC(=O)CCSCCc2ccccn2)c1,97,89,0,0,0,0,0,0,0,
O=C(Cc1ccc([N+](=O)[O-])cc1)NCC1CCCO1 (stereo not given),0,0,0,0,0,0,-,-,-,
COCc1[nH]nc2c1C(c1ccccc1)N(Cc1ccccc1)C2=O (stereo not given),-,-,-,-,0,-,-,-,-,
O=C(N/N=C/c1ccc(Br)s1)c1ccc([N+](=O)[O-])cc1,69,79,80,0,0,0,0,0,0,
CC(=O)Nc1ccc(NC(=O)C2CCCN2C(=O)Nc2ccccc2[N+](=O)[O-])cc1 (stereo not given),85,80,0,0,0,0,0,0,0,
CSc1ccc(C=NNc2ccc(S(=O)(=O)Nc3ccccc3C(=O)O)cc2[N+](=O)[O-])cc1,44,86,91,96,41,0,55,0,59,Beacon interf DR=0
Cc1cc(/C=C2\SC(=S)NC2=O)c(C)n1C,0,92,0,43,0,0,0,0,-,
Cc1ccc(S(=O)(=O)N2CCN(C(=O)c3ccccc3)CC2)cc1,0,0,0,0,-,0,-,-,-,
Cc1cccc(C(=O)Nc2ccc(N3CCN(c4ccc(C(F)(F)F)cn4)CC3)nc2)c1,77,70,0,0,0,0,0,0,0,
Cc1ccc(-n2nc3c(c2NC(=O)c2ccc(Br)o2)CSC3)c(C)c1,0,53,0,0,-,0,0,0,-,
CCOC(=O)c1ccc2c(c1)[n+](CC)c(C)n2-c1ccccc1,0,0,0,0,0,0,-,-,-,
COc1ccc(Nc2nc(=O)c3cc([N+](=O)[O-])ccc3s2)cc1,43,65,80,0,0,0,0,0,0,
C[C@H]1CN([C@@H](C)CO)C(=O)c2cc(NC(=O)Nc3cccc4ccccc34)ccc2O[C@@H]1CN(C)Cc1ccc(C(F)(F)F)cc1,-,-,-,-,0,-,-,-,-,
C[C@H](NC(=O)c1ncn2c1c(=O)[nH]c1ccc(Br)cc12)c1ccccc1,54,90,56,0,0,-,0,0,0,
O=C(N/N=C/C=C/c1ccco1)c1ccncc1,0,0,0,0,0,0,-,-,-,
O=c1cc(-c2ccccc2)nc2nc(-c3ccco3)[nH]n12,86,104,51,54,-,0,0,0,0,
Oc1ccc(/C=N/Nc2ccnc3cc(Cl)ccc23)c(O)c1,0,84.4,0,111.7,69.2,0,0,0,-,
ClC(Cl)(Cl)c1nc(N/N=C/c2ccncc2)c2ccccc2n1,0,55,0,0,0,0,0,0,-,
COc1cc(-c2nc3n(c(=O)c2C#N)CCS3)cc(OC)c1OC,0,0,0,0,0,0,-,-,-,
CCOc1cc(N2CCOCC2)c(OCC)cc1NC(=O)CSc1n[nH]c(N)n1,0,0,0,0,0,0,-,-,-,
O=C(NCC[C@@H]1CC[C@@H](NS(=O)(=O)c2ccccc2)[C@@H](CO)O1)c1ccccc1F,-,-,-,-,0,-,-,-,-,
CN(C)C(CNC(=O)C1CCN(S(=O)(=O)c2ccccc2)CC1)c1ccccc1 (stereo not given),0,88,0,0,0,0,0,0,-,
Cc1ccc(NC(=O)CCC(=O)NCCO)cc1,0,0,0,0,-,0,-,-,-,
